One test addresses Cannabinoid receptor 1 (Rattus norvegicus, UniProt P20272). The experiment in a line: Inhibitory activity, measured by displacement [3H]CP-55940 from cannabinoid receptor (CB1) in rat brain. The format is tissue-based.
Test [1] in a line: Inhibitory activity at GABA B receptor, measured by the ability to displace [3H]baclofen from GABA B receptor in rat brain. The format is tissue-based.
The target in test [2] is GABA-A receptor; anion channel. The experiment in a line: Inhibitory activity at GABA A receptor, measured by the ability to displace [35S]TBPS from GABA A receptor in rat brain. The format is tissue-based.
Test [3] concerns the target GABA-A receptor; anion channel. Kind of test: Inhibitory activity at GABA A receptor, measured by the ability to displace [3H]GABA from GABA A receptor in rat brain. The format is tissue-based.
Test [4] addresses GABA-A receptor; anion channel. Kind of test: Inhibitory activity at GABA A receptor, measured by the ability to displace [3H]flumazenil from GABA A receptor in rat brain. Format: tissue-based.
The target of test [5] is GABA-A receptor; anion channel. Kind of test: Inhibitory activity at GABA A receptor, measured by the ability to displace [3H]zolpidem from GABA A receptor in rat brain. The format is tissue-based.
The target of test [6] is T1, Gastrin/cholecystokinin type B receptor (Rattus norvegicus, UniProt P30553).
T1 sequence (P30553 whole entry): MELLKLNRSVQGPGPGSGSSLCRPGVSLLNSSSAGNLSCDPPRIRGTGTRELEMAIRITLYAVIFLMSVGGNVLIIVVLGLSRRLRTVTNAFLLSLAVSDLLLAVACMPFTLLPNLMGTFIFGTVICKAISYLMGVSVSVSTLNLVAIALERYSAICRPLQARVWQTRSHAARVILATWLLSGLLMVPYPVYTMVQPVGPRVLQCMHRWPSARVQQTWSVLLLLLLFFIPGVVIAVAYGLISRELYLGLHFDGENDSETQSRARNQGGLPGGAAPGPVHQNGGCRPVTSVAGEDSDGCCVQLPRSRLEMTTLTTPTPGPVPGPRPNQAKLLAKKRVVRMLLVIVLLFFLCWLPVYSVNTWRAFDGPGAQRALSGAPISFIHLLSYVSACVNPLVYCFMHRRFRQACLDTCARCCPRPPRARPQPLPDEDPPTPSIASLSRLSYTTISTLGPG
Kind of test: Inhibitory activity by measuring its ability to displace [3H]L-365260 from cholecystokinin receptor in rat brain. The format is tissue-based.

For test [7], the target named is Adrenergic receptor alpha. Kind of test: Inhibitory activity by measuring its ability to displace [3H]WB-4101 from alpha-adrenergic receptor in rat brain. The format is tissue-based.
For test [8], the target named is Adrenergic receptor alpha. Kind of test: Inhibitory activity by measuring its ability to displace [3H]clonidine from alpha-adrenergic receptor in rat brain. The format is tissue-based.
The target in a further test is Adrenergic receptor beta (Rattus norvegicus, UniProt P18090+P10608+P26255). The experiment in a line: Inhibitory activity by measuring its ability to displace [125I]pindolol from beta-adrenergic receptor in rat brain. The format is tissue-based.
A short description of test [9]: Inhibitory activity by measuring its ability to displace [3H]glycine from glycine receptor in rat brain. Format: tissue-based.
The next test deals with Glutamate NMDA receptor. Kind of test: Inhibitory activity by measuring its ability to displace [3H]-MK-801 from glutamate(NMDA) receptor in rat brain. The format is tissue-based.
The nature of test [10]: Tested for inhibitory activity by measuring its ability to displace [3H]AMPA from glutamate (non-NMDA) receptor in rat brain. Format: tissue-based.
Test [11] in a line: Inhibitory activity by measuring its ability to displace [3H]spiperone from dopamine or serotonin 5-HT-1 receptors in rat brain. The format is tissue-based.
In the next test the target is Translocator protein (Rattus norvegicus, UniProt P16257). The experiment in a line: Binding affinity against mitochondrial DBI complex (peripheral benzodiazepine receptor) using primary cultures of glial cells. The essentials:
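Glia from cerebella of 8-day-old Sprague–Dawley rat pups, trypsin-dissociated and grown 14 days (~95% astroglia). Cells lysed in 50 mM Hepes pH 7.4, 4 μg protein per tube. Incubated with [3H]4'-chlorodiazepam and competitor for 90 min at 4 °C, then filtered. Nonspecific binding defined with 10 μM 4'-chlorodiazepam. Triplicate competition curves; IC50 by nonlinear regression, converted to Ki (Bylund–Yamamura).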

Chain of Cannabinoid receptor 1 (P20272 whole entry): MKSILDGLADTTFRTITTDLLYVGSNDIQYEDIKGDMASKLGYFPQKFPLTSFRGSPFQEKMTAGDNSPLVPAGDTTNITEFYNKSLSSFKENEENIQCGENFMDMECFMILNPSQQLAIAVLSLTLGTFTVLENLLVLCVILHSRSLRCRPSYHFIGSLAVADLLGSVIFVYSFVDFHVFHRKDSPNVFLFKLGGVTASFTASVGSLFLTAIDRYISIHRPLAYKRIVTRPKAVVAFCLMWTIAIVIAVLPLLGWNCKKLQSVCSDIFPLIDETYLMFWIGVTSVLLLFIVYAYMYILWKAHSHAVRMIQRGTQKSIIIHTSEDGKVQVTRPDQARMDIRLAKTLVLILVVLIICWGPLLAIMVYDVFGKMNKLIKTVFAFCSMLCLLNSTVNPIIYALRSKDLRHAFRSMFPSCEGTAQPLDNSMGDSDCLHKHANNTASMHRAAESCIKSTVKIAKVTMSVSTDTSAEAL
Chain of Translocator protein (P16257 whole entry, looked up): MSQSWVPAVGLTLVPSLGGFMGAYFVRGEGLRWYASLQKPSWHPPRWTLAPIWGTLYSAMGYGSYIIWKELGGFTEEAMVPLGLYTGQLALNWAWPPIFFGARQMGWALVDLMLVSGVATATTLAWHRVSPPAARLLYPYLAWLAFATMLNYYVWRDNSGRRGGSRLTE

The term IC50 denotes the point on the concentration scale where inhibition reaches its midpoint. The low end stands for greater potency in that assay, the high end for weaker potency in that assay. In general, Ki refers to the dissociation constant of the complex between target and ligand, obtained from inhibition or displacement. Higher therefore signals a looser hold on the target. As to `CCCN(CCC)C(=O)Cc1c(-c2ccc(C)cc2)[nH]c2ccc(C)cc12`, the IC50 (on Cannabinoid receptor 1; in test [1]; in test [2]; in test [3]; in test [4]; in test [5]) was over 1 µM in each case. Further, the IC50 (in test [6]; in test [7]; in test [8]; at Adrenergic receptor beta; in test [9]; on Glutamate NMDA receptor) was over 1 µM each time. Moreover, the IC50 in test [10] and in [11] was over 1 µM in each case. The compound further gave a Ki on Translocator protein of 0.066 µM.

Regarding `CCCN(CCC)C(=O)Cc1c(-c2ccccc2)[nH]c2c(F)cccc12`, the IC50 (at Cannabinoid receptor 1; in test [1]; in test [2]; in test [3]; in [4]; in [5]) was over 1 µM throughout. The half-maximal inhibitory concentration (IC50) (in test [6]; in test [7]; in test [8]; at Adrenergic receptor beta; in test [9]; on Glutamate NMDA receptor) was over 1 µM in each case. Besides, the IC50 in test [10] and in [11] was over 1 µM throughout. For the same compound, the Ki at Translocator protein was determined as 0.211 µM.

In the case of `CCCN(CCC)C(=O)C(C)c1c(-c2ccc(Cl)cc2)[nH]c2ccccc12` (centres undefined), the IC50 (at Cannabinoid receptor 1; in test [1]; in test [2]; in test [3]; in [4]; in [5]) was over 1 µM each time. For the same compound, the IC50 (in [6]; in test [7]; in test [8]; on Adrenergic receptor beta; in test [9]; on Glutamate NMDA receptor) was over 1 µM each time. Besides, the IC50 in test [10] and in test [11] was over 1 µM throughout. On Translocator protein, this compound yielded a Ki of 0.8 µM.

For `CCCN(CCC)C(=O)Cc1c(-c2ccccc2)[nH]c2ccccc12`, the IC50 (at Cannabinoid receptor 1; in test [1]; in test [2]; in test [3]; in test [4]; in test [5]) was over 1 µM throughout. Moreover, the IC50 (in test [6]; in test [7]; in test [8]; on Adrenergic receptor beta; in test [9]; at Glutamate NMDA receptor) was over 1 µM in each case. In addition, the IC50 in [10] and in test [11] was over 1 µM throughout. For the same compound, at Translocator protein, the affinity corresponds to a Ki of 0.1 µM.

Regarding `CCCN(CCC)C(=O)Cc1c(-c2ccc(Cl)cc2)[nH]c2ccccc12`, the IC50 (at Cannabinoid receptor 1; in test [1]; in [2]; in test [3]; in test [4]; in test [5]) was over 1 µM each time. Moreover, the IC50 (in test [6]; in test [7]; in test [8]; at Adrenergic receptor beta; in [9]; at Glutamate NMDA receptor) was over 1 µM in each case. Moreover, the IC50 in test [10] and in [11] was over 1 µM throughout. At Translocator protein, the Ki was found to be 0.066 µM.

For `O=C1Cc2c([nH]c3ccccc23)-c2ccccc2N1` [PAULLONE], the IC50 (at Cannabinoid receptor 1; in [1]; in test [2]; in [3]; in test [4]; in test [5]) was over 1 µM each time. In addition, the IC50 (in test [6]; in test [7]; in [8]; on Adrenergic receptor beta; in test [9]; on Glutamate NMDA receptor) was over 1 µM in each case. Besides, the IC50 in test [10] and in test [11] was over 1 µM each time.

These data come from ChEMBL document CHEMBL1126834, “Chemistry, binding affinities, and behavioral properties of a new class of "antineophobic" mitochondrial DBI receptor complex (mDRC) ligands” (J Med Chem, 1993).
